Rows were chosen to be rich in hits. Some 4.5% of all compounds tested hit in one or more screens of this group.
GPR7 antag: GPR7 receptor antagonists, primary screen, cell-based, fluorescence, single concentration | 290,000 compounds, 1.1% hits | inhibition, % at 4.4 µM | GPR7-expressing cells, fluorescence antagonist assay; in the data active = inhibition above about 16%, passing the limit was not always enough;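 note: cells stimulated with the agonist NPW; 0% = agonist with vehicle and 100% = vehicle without agonist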
Target sequence (P48145 whole entry, looked up): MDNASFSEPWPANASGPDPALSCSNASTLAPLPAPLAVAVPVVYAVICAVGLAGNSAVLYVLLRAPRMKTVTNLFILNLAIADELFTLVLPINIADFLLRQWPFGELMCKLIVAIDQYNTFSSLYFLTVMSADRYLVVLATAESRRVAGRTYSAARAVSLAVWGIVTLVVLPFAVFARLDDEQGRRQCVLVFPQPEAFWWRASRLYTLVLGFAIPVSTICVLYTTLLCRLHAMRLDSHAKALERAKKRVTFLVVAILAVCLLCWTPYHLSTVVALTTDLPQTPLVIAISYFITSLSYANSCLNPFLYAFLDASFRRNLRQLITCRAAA
OX1R antag-1: antagonists of human orexin 1 receptor (OX1R); Orexin/Hypocretin receptor type 1 (Homo sapiens), O43613; OX1R-expressing cells, FRET antagonist read-out; inhibition, % at 6.6 µM; 330,000 compounds, 1.8% hits; in the data active = inhibition mostly above about 38%, no sharp cut-off; inactive = mostly below about 40%;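 note: 0% = agonist challenge alone and 100% = reference antagonist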
TAAR1 antagonist: human TAAR1 antagonists, primary screen, Fluo-8 calcium fluorescence, CHO RD-HGA16 cells; inhibition, % at 3 µM; antagonist; 360,000 compounds, 1.5% hits; Trace amine-associated receptor 1 (Homo sapiens), Q96RJ0;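 active = inhibition above a per-plate cutoff, the mean inhibition of test compounds on that plate plus 3 SD, cut at about 49% in these data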;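 note: 0% = DMSO plus EC80 beta-PEA response and 100% = DMSO alone without agonist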
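Test system: RD-HGA16 CHO cells with stable hTAAR1 and Gα16 / Probe or stimulus: EC80 β-phenethylamine stimulus / Times: seeding 17-24 h prior, 75-min 37 °C, 30-min RT dye loading / Detection: Fluo-8 calcium-sensitive fluorescence / Read-out basis: % inhibition scaled between DMSO and EC80 PEA controls / Repeats: singlicate, one well per test compound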
OX1R antag-2: OX1R (HCRTR1) antagonists, primary screen, fluorescence, CHO/OX1R cells, Fluo-8 calcium, orexin A; 330,000 compounds, 0.43% hits; AID 434989, 2010; Fluo-8 calcium fluorescence; Orexin/Hypocretin receptor type 1 (Homo sapiens), O43613; inhibition, % at 5 µM;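 active = inhibition above its plate's threshold, mean inhibition of all tested compounds on the plate plus 3 SD, cut at about 37% in these data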;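 note: 0% = orexin A challenge wells and 100% = SB-334867-A antagonist wells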
CHO parental Ca: ATP-evoked calcium signal inhibitors, parental CHO, primary screen, counter-screen for OX1R antagonist project, cell-based, fluorescence, Fluo-8 calcium dye; parental CHO-K1, ATP-induced calcium, Fluo-8 fluorescence; inhibition, % at 5.6 µM; 330,000 compounds, 0.63% hits; AID 463079, 2010;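 active = inhibition above that plate's mean sample inhibition plus 3 SD, cut at about 26% in these data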;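 note: 0% = ATP-challenged DMSO wells and 100% = DMSO wells without ATP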
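Measured by: calcium-sensitive Fluo-8 fluorescence / Test system: CHO parental line / Controls: ATP-challenged DMSO wells low, unchallenged DMSO wells high / Measure: % inhibition / Compound: single nominal dose of 5.6 µM per compound / Replicates: single well per compound, no replicates / Reagent: ATP as calcium-mobilizing challenge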
TAAR1 ag: human TAAR1 agonists, primary screen, Fluo-8 calcium fluorescence, CHO RD-HGA16 cells; activation, % at 3 µM; 360,000 compounds, 0.99% hits; AID 624467, 2012; vehicle wells 0%, saturating PEA agonist 100%;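 active = activation above the mean activation of all test compounds in the run plus 3 SD, cut at about 38% in these data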
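Test system: RD-HGA16 (CHO) cells co-expressing Gα16 and hTAAR1 / Benchmarks: DMSO vehicle as 0%, PEA at EC100 as 100% / Repeats: no replicates (n 1) / Measure: % activation from peak over basal fluorescence ratio, DMSO-to-PEA scaled / Timing: 17-24 h plating, Fluo-8 75 min 37 °C, 30 min RT / Technique: kinetic Fluo-8 calcium fluorescence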
GPR7 antag conf: GPR7 receptor antagonists, confirmation, cell-based, fluorescence, single concentration | shares compounds with GPR7 antag | GPR7-expressing cells, calcium fluorescence antagonist mode | inhibition, % at 4.4 µM | 2,400 compounds, 52% hits | AID 1952, 2009; in the data active = inhibition above about 24%;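 note: stimulated with the GPR7 agonist NPW; 0% = agonist plus vehicle and 100% = vehicle alone without agonist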
MCHR1 antag: MCHR1 antagonists in cells, counter-screen for GPR7 antagonist project, cell-based, fluorescence, human | shares compounds with GPR7 antag | 2,400 compounds, 62% hits | AID 2148, 2009 | inhibition, % at 4.4 µM | MCHR1-expressing cells, fluorescence antagonist assay; in the data active = inhibition above about 22%;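 note: 0% = vehicle with agonist and 100% = vehicle without agonist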
* marks the source's active call; other numbers are inactive results.

For COc1ccc(-n2c(C)cc(C(=O)COc3ccc(-n4cnnn4)cc3)c2C)cc1 the results were GPR7 antag 28*, OX1R antag-1 1, TAAR1 antagonist -1, OX1R antag-2 -10, CHO parental Ca -2, TAAR1 ag 1, GPR7 antag conf 12 and MCHR1 antag 24*.
COc1cc(/C=C2/C(=O)NN(c3cccc(Cl)c3)C2=O)cc(OC)c1O was read as GPR7 antag -4, OX1R antag-1 12, TAAR1 antagonist 8, OX1R antag-2 -6, CHO parental Ca -14 and TAAR1 ag 18.
Screening COc1ncnc2sc(-c3ccccc3)cc12 returned GPR7 antag -6, OX1R antag-1 0, TAAR1 antagonist -10, OX1R antag-2 -21, CHO parental Ca 0 and TAAR1 ag -1.
`COc1cc(C2c3sc(=O)[nH]c3SC3C4CCC(C4)C23)ccc1O` (configuration not stated) gave GPR7 antag 27*, OX1R antag-1 12, TAAR1 antagonist 4, OX1R antag-2 -17, CHO parental Ca -19, TAAR1 ag 19, GPR7 antag conf -18 and MCHR1 antag 15.
Screening COc1ccccc1Nc1nc(N)nc(CN2CCOCC2)n1 returned GPR7 antag -1, OX1R antag-1 8, TAAR1 antagonist 0, OX1R antag-2 -1, CHO parental Ca -7 and TAAR1 ag 3.
For NC(=S)N/N=C/c1c(O)ccc2ccccc12 the results were GPR7 antag 23*, OX1R antag-1 17, TAAR1 antagonist -10, OX1R antag-2 -2, CHO parental Ca 8, TAAR1 ag 3, GPR7 antag conf 1 and MCHR1 antag -1.
For Cc1cc(-c2cc(NC(=O)Cc3c[nH]c4ccccc34)ccc2N(C)c2cccnc2)ccc1F the results were TAAR1 antagonist 13 and TAAR1 ag 5.
Cc1nc2n(n1)C(O)c1cc([N+](=O)[O-])ccc1S2 (configuration not stated) was read as GPR7 antag 31*, OX1R antag-1 93*, OX1R antag-2 -8, CHO parental Ca 1, GPR7 antag conf -7 and MCHR1 antag 5.
OCC1(Cc2ccc(Cl)cc2)CCN(CCCc2ccccc2)CC1 was read as GPR7 antag 26*, OX1R antag-1 2, TAAR1 antagonist -3, OX1R antag-2 -35, CHO parental Ca -14, TAAR1 ag 15, GPR7 antag conf 37* and MCHR1 antag 31*.
Screening COC(=O)[C@]12C[C@H](CC(=O)NCCCCc3ccccc3)C(=O)N(CCC3=CCCCC3)C1=C[C@H](C(C)(C)C)O[C@@H]2C returned TAAR1 antagonist -21 and TAAR1 ag 1.
CC(C)C[C@@H]1COc2cc(NCCO)ccc2S(=O)(=O)N1 was read as TAAR1 antagonist -19 and TAAR1 ag 0.
Screening c1ccc(COc2ccc(Nc3ncnc4nc[nH]c34)cc2)cc1 returned GPR7 antag 34*, OX1R antag-1 14, TAAR1 antagonist 56*, OX1R antag-2 -12, CHO parental Ca 3, TAAR1 ag 10, GPR7 antag conf -19 and MCHR1 antag 23*.
For CCOC(=O)/C(=C\c1ccc(N2CCC(c3ccccc3)=N2)cc1)C(C)=O the results were TAAR1 antagonist -4 and TAAR1 ag 10.
C/C=C(/CCC1NCCc2c1[nH]c1ccccc21)[Si](C)(C)C (configuration not stated) was read as TAAR1 antagonist -1 and TAAR1 ag 3.

Screens from PubChem.
